Assay outcomes as filed in PubChem BioAssay.
MEX-5 binding = C. elegans MEX-5 TCR-2 RNA binding activity; MEX-5/FITC-TCR2 RNA binding, fluorescence polarization; stronger effect = lower value; activity score (negative = inhibition of binding), % at 10 µM; actives 0.38% (n = 300,000); AID 1832;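 active = inhibition past about -25% in most replicates, and total fluorescence under double the plate's negative control median, limit read from the data; inconclusive = replicates evenly split on the limit, or fluorescence at least double controls; inactive = too little inhibition in most replicates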;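 also: 0% = DMSO and -100% = 5 µM competing unlabeled TCR2 RNA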
KLK7 zymogen act = activates the human kallikrein-7 zymogen. P49862. purified proKLK7, EDANS-DABCYL substrate fluorescence; 100% is mature enzyme control, 0% vehicle. activation, % at 7 µM. actives 0.9% (n = 370,000). AID 652039;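 active = activation above the mean of all tested compounds plus 3 SD, computed per campaign excluding outliers beyond control limits, cut at about 13% in these data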
Runt-CBFb FRET = inhibitors of human RUNX1 Runt domain binding to CBFb; Cerulean-Runt/Venus-CBFb FRET ratio 530/480, 1 h; inhibition, % at 20 µM; actives 0.46% (n = 220,000);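 active = inhibition over about 50% at 20 µM in the single-dose screen, limit read from the data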;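 also: 0% = DMSO wells and 100% = excess unlabeled CBFb competitor control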
Target sequence (Q01196 whole entry, looked up, the tested form may be a part): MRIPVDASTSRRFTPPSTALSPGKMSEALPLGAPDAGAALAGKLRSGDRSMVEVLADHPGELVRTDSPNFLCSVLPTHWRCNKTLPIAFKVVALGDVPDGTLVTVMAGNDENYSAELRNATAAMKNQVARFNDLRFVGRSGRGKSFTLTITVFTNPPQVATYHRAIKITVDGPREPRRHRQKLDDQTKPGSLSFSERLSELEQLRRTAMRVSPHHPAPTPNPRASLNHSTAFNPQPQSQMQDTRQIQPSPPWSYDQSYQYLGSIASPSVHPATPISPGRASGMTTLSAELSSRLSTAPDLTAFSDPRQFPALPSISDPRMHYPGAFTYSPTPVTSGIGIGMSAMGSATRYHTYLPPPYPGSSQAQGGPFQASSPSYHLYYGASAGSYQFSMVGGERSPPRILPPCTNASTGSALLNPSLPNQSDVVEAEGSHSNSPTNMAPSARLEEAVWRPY
Target sequence (Q13951 whole entry, looked up, the tested form may be a part): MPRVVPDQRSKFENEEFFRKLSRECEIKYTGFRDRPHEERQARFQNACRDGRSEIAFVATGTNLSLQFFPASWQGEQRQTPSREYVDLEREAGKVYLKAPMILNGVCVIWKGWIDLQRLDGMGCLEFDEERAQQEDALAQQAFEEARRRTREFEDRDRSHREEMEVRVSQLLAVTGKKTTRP
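Schedule: protein complex preformed 1 h, compound exposure 1 h, room temperature, dark; test system: Cerulean-labeled Runt domain protein; amount: 100 nM per protein; buffer or medium: Tris 50 mM pH 7.5, KCl, K2SO4, 0.01% BSA; read-out: loss of energy transfer signal; detection: FRET fluorescence; controls: 5 µM unlabeled CBFb as full-inhibition high control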
Runt-SMMHC FRET = Runt domain-CBFb-SMMHC interaction inhibition; Cerulean-Runt/Venus-CBFb-SMMHC FRET ratio 530/480, 1 h; actives 0.74% (n = 220,000); inhibition, % at 20 µM;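 active = mean inhibition across duplicate retests at 20 µM reaching about 50%, limit read from the data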;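 also: 0% = DMSO wells and 100% = wells with excess untagged CBFb-SMMHC; inhibitors lower the FRET ratio by blocking Runt binding to CBFb-SMMHC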
RanGTP-Impb inh = inhibitors of RanGTP-importin-beta interaction, primary screen, biochemical, FRET, CFP-Ran, YFP-importin-beta, homogeneous | cell-free CFP-Ran/YFP-importin-beta FRET ratio | inhibition, % (concentration not given with the values) | actives 1.1% (n = 300,000);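 active = more than half of the replicate wells show a fall in the fluorescence ratio signal beyond about 16%, limit read from the data, passing the limit was not always enough; inconclusive = exactly half of the replicate wells pass the set limit; inactive = fewer than half of replicates pass the limit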;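 also: 0% = DMSO wells and 100% = Ran loaded with GDP instead of GTP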
proKLK7 act conf = confirmation of human kallikrein-7 zymogen activators. activation, % at 7 µM. actives 68% (n = 3,200). purified proKLK7, EDANS-DABCYL substrate fluorescence; scaled: vehicle 0, mature enzyme 100. shares compounds with KLK7 zymogen act;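 active = activation, as change over the incubation, above the mean of all tested compounds plus 3 SD, cut at about 13% in these data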
EDANS interfere = optically interferes with EDANS-DABCYL signal, flagging KLK7 hits | shares compounds with KLK7 zymogen act | EDANS-DABCYL substrate fluorescence interference, no enzyme, 4 h; solvent 0%, active enzyme control 100% | activation, % at 7 µM | actives 80% (n = 3,200) | AID 686952;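 active = activation above the all-compound mean plus 3 SD, ignoring values outside control-based bounds, cut at about 4.8% in these data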;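 also: value is the 4 h activation minus the activation read at time zero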
Starred values were filed as active, the others as inactive. In the library only some 2.1% were active in any assay of this set; here they are far more common.

`NC(=O)c1cc(S(=O)(=O)NCCc2ccc(Cl)cc2)cs1` gave MEX-5 binding -2, KLK7 zymogen act 0 and RanGTP-Impb inh 1.
COc1cccc(/C=C/C(=O)Nc2ccc(C(=O)Nc3cccc(S(N)(=O)=O)c3)cc2)c1OC was read as MEX-5 binding -2, KLK7 zymogen act 77*, RanGTP-Impb inh -1, proKLK7 act conf 79* and EDANS interfere 83*.
`O=C(CNc1n[nH]c(=O)[nH]c1=O)N/N=C/c1ccccc1` gave MEX-5 binding 2, KLK7 zymogen act 0, Runt-CBFb FRET -3, Runt-SMMHC FRET 1 and RanGTP-Impb inh 1.
Screening COc1cc2c(cc1OC)CN(CC(O)c1ccccc1)CC2 (centres undefined) returned MEX-5 binding 5, KLK7 zymogen act 96*, RanGTP-Impb inh 27*, proKLK7 act conf 56* and EDANS interfere 74*.
For CC(C)Cn1c(N)c(C(=O)NCCN2CCOCC2)c2nc3ccccc3nc21 the results were MEX-5 binding 3, KLK7 zymogen act 57*, Runt-CBFb FRET 9, Runt-SMMHC FRET 95*, RanGTP-Impb inh 94*, proKLK7 act conf -93 and EDANS interfere -108.
For O=C(NC1CCCCCCC1)c1ccc(Br)o1 the results were MEX-5 binding 2, KLK7 zymogen act 0 and RanGTP-Impb inh 1.
For CCOc1ccc2[nH]c(C)c(CN3CCOCC3)c(=O)c2c1 the results were MEX-5 binding -8, KLK7 zymogen act 2, Runt-CBFb FRET -2, Runt-SMMHC FRET 2 and RanGTP-Impb inh 6.
`CCOC(=O)c1sc(=NC(=O)/C=C/c2ccccc2)n(C)c1C` gave MEX-5 binding 1, KLK7 zymogen act -1, Runt-CBFb FRET 2, Runt-SMMHC FRET -3 and RanGTP-Impb inh -1.
`CCN(CC)C(=O)c1cc2c(=O)n3cccc(C)c3nc2s1` gave MEX-5 binding 1, KLK7 zymogen act 20*, RanGTP-Impb inh -5, proKLK7 act conf 13* and EDANS interfere 15*.
For CN(Cc1ccccc1)C(=O)COc1ccc(C(C)(C)C)cc1 the results were MEX-5 binding 3, KLK7 zymogen act 1 and RanGTP-Impb inh 0.
COC(=O)c1cc(C(c2ccccc2O)C2CCC(C)(C)O2)n2ccccc12 (centres undefined) was read as KLK7 zymogen act 36*, proKLK7 act conf -36 and EDANS interfere -37.
For Cc1cc(C(=O)NCC23CC4CC(CC(C4)C2)C3)c(C)o1 the results were MEX-5 binding 2, Runt-CBFb FRET -2, Runt-SMMHC FRET 0 and RanGTP-Impb inh inconclusive.
Screening O=C(NNC(=O)C12CC3CC(CC(C3)C1)C2)c1csc(N2CCOCC2)n1 returned MEX-5 binding 0, KLK7 zymogen act 1 and RanGTP-Impb inh 8.
`CCCSc1nc(N)c2c3c(sc2n1)CN(C)CC3` gave MEX-5 binding 1, Runt-CBFb FRET 6, Runt-SMMHC FRET 38 and RanGTP-Impb inh 9.
Screening CC[C@@H](NS(=O)(=O)c1ccc(C)cc1)C(=O)Oc1ccc2c3c(c(=O)oc2c1)CCC3 returned MEX-5 binding 1, KLK7 zymogen act 241*, Runt-CBFb FRET 6, Runt-SMMHC FRET 12, RanGTP-Impb inh 4, proKLK7 act conf 534* and EDANS interfere 473*.
O=C1c2ccccc2NC(c2ccc(-c3cccs3)o2)N1O (centres undefined) was read as KLK7 zymogen act 19*, proKLK7 act conf 6 and EDANS interfere 7.4*.
`COc1ccc(NC(C)=O)cc1NC(C)c1nc2sc(C)c(C)c2c(=O)[nH]1` (centres undefined) gave MEX-5 binding 1, KLK7 zymogen act 16*, Runt-CBFb FRET 20, Runt-SMMHC FRET 16, RanGTP-Impb inh 2, proKLK7 act conf 9 and EDANS interfere 9.3*.
`COc1ccc2oc(=O)c(-c3nnc(NCc4ccco4)s3)cc2c1` gave MEX-5 binding -1, KLK7 zymogen act 35*, Runt-CBFb FRET -123, Runt-SMMHC FRET 44, RanGTP-Impb inh inconclusive, proKLK7 act conf -78 and EDANS interfere -81.
Screening CCOC(=O)c1nn(-c2ccccc2)c(C(=O)OCC)c1N returned MEX-5 binding -2, KLK7 zymogen act 18*, Runt-CBFb FRET 0, Runt-SMMHC FRET -2, RanGTP-Impb inh 6, proKLK7 act conf 9 and EDANS interfere 11*.
`CCCCn1c(N)c(N(CC(C)C)C(=O)COC(=O)c2ccccc2NCCO)c(=O)[nH]c1=O` gave MEX-5 binding -1, KLK7 zymogen act 22*, RanGTP-Impb inh -3, proKLK7 act conf 21* and EDANS interfere 27*.
CC(=O)c1ccccc1OC(=O)COc1ccc(Cl)cc1C was read as MEX-5 binding 1, KLK7 zymogen act 0, Runt-CBFb FRET 2, Runt-SMMHC FRET -2 and RanGTP-Impb inh -3.
For Cc1ccc(-n2c(N)c(S(=O)(=O)c3ccccc3)c3nc4ccccc4nc32)cc1 the results were MEX-5 binding 1, KLK7 zymogen act -8, Runt-SMMHC FRET 3 and RanGTP-Impb inh 0.
`CCN(CC)C(=O)Cn1cc(C(=O)C(=O)Nc2ccc3c(c2)OCO3)c2ccccc21` gave KLK7 zymogen act 57*, proKLK7 act conf 24* and EDANS interfere 44*.
For O=C(Nc1ccc2oc(=O)c(C(=O)O)cc2c1)Oc1ccccc1 the results were KLK7 zymogen act 100*, proKLK7 act conf 187* and EDANS interfere 181*.
O=c1c2ccccc2c(/C=N/c2n[nH]c(CCCO)n2)c(O)n1-c1ccccc1Cl was read as MEX-5 binding -1, KLK7 zymogen act 27*, Runt-CBFb FRET 13, Runt-SMMHC FRET 19, RanGTP-Impb inh 1, proKLK7 act conf 5 and EDANS interfere 5.8*.
`O=[N+]([O-])c1ccc(O)c(C=Nc2ccc3nc(-c4ccccc4)[nH]c3c2)c1` gave MEX-5 binding 4, KLK7 zymogen act 65*, Runt-CBFb FRET -2, Runt-SMMHC FRET 0, RanGTP-Impb inh 1, proKLK7 act conf 57* and EDANS interfere 63*.
`COc1cc(OC)c2c(C)c(Cl)c(=O)oc2c1` gave MEX-5 binding 2, KLK7 zymogen act 15*, Runt-CBFb FRET -2, Runt-SMMHC FRET -1, RanGTP-Impb inh 2, proKLK7 act conf 78* and EDANS interfere 72*.
`CCCCOc1ccc(N2C(=O)CC(N(O)c3ccccc3)C2=O)cc1` (centres undefined) gave MEX-5 binding 0, KLK7 zymogen act 33*, Runt-CBFb FRET -3, Runt-SMMHC FRET 0, RanGTP-Impb inh -1, proKLK7 act conf 36* and EDANS interfere 33*.
